# In ChEMBL document CHEMBL4619773, “Chemoreactive-Inspired Discovery of Influenza A Virus Dual Inhibitor to Block Hemagglutinin-Mediated Adsorption and Membrane Fusion” (J Med Chem, 2020):
# The source made the active and inactive calls. No cut-off for these calls is given here.
# What was measured:
# [1] = tested on: Influenza A virus (A/Aichi/2/1968(H3N2)); assay: Binding affinity to Influenza A virus (A/Aichi/2/1968(H3N2)) Hemagglutinin at 1.5625 to 50 uM by SPR assay
# How it was run: (§1)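 HA protein was immobilized on CM5 chips. Compound (50, […], 12.5, 6.25, 3.125, 1.5625 µM) was injected for 2 min, followed by a 10-min PBST wash and regeneration with 2 mM NaOH for 30 s. Runs were at 25 °C with 2 µl/s flow, using a blank HA-free reference channel. KD was obtained from kinetic fitting.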
# [2] = biological target: Hemagglutinin (Influenza A virus (A/Puerto Rico/8/1934(H1N1)), UniProt P03452); assay: Binding affinity to Influenza A virus (A/Puerto Rico/8/1934(H1N1)) Hemagglutinin at 1.5625 to 50 uM by SPR assay; how it was run: as §1
# Chain of Hemagglutinin (Influenza A virus (A/Puerto Rico/8/1934(H1N1)), UniProt P03452) (P03452 whole entry): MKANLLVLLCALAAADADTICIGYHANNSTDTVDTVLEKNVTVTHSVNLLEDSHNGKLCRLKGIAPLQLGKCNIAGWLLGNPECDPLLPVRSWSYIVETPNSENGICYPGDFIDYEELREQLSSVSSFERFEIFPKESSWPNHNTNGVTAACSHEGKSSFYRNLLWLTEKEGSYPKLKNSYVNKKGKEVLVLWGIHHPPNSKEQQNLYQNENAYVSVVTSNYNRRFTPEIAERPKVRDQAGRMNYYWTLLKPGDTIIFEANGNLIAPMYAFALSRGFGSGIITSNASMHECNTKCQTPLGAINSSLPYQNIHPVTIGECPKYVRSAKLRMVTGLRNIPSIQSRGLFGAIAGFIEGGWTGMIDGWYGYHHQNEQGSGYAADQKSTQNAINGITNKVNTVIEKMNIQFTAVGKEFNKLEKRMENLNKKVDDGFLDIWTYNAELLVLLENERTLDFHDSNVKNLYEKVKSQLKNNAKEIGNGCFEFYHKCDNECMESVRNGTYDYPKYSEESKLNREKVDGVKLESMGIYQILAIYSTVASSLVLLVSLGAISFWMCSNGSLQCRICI
# [3] = Selectivity index, ratio of CC50 for cytotoxicity in dog MDCK cells assessed as reduction in cell viability incubated for 48 hrs by crystal violet staining based assay to […] in dog MDCK cells assessed as reduction in cell viability incubated for 48 hrs by crystal violet staining based assay
# Influenza A virus [4] = assay: Antiviral activity against Influenza A virus (A/Puerto Rico/8/1934(H1N1)) infected in MDCK cells assessed as inhibition of virus-induced cytopathic effect incubated for 48 hrs by crystal violet staining based assay; format: functional, organism-based
# How it was run: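 MDCK cells were infected at MOI 0.1, the inoculum was removed, and compounds were added in triplicate. After 48 h the cells were fixed in 4% formaldehyde (20 min, RT) and stained with 0.1% crystal violet (30 min). Dye was solubilized in methanol and read at 570 nm.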
# [5] = Cytotoxicity in dog MDCK cells assessed as reduction in cell viability incubated for 48 hrs by crystal violet staining based assay; design: species or system Canis lupus familiaris
# Influenza A virus [6] = assay: Antiviral activity against Influenza A virus (A/Puerto Rico/8/1934(H1N1)) infected in Kunming mouse assessed as mouse survival at 10 mg/kg/day, po starting 4 hrs after viral challenge and continued for 7 days by plaque assay; format: functional
# How it was run: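 Groups of 10 female Kunming mice were infected intranasally with PR8 (1000 PFU/mouse) on day 0 and dosed once daily for seven days. Weight and clinical signs were recorded daily. Mice losing more than 25% of pre-infection weight were scored dead and euthanized; survivors were killed on day 14.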
# Influenza A virus [7] = assay: Antiviral activity against Influenza A virus (A/Puerto Rico/8/1934(H1N1)) infected in Kunming mouse assessed as decrease in lung TNFalpha level at 10 mg/kg/day, po starting 4 hrs after viral challenge and continued for 4 days by ELISA; format: functional, organism-based
# How it was run: (§2)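 Four-week-old female Kunming mice received PR8 intranasally (500 PFU/mouse in 40 µL PBS) and were then dosed once daily orally or intranasally. Lungs were collected on day 4, and TNF-α and IL-6 in lung tissue were measured by ELISA.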
# Influenza A virus [8] = assay: Antiviral activity against Influenza A virus (A/Puerto Rico/8/1934(H1N1)) infected in Kunming mouse assessed as decrease in lung IL6 level at 10 mg/kg/day, po starting 4 hrs after viral challenge and continued for 4 days by ELISA; format: functional, organism-based; how it was run: as §2
compound,measurement,setting,value
CC(=O)NC1[C@H]([C@H](O)[C@H](O)CO)O[C@@](O[C@H]2[C@@H](O)[C@@H](CO)O[C@@H](O[C@@H]([C@H](O)[C@@H](O)C=O)[C@H](O)CO)[C@@H]2O)(C(=O)O)C[C@@H]1O (stereo not given in full),Activity,[1],Active
same,Kd,[2]; read-out: Kd,4.5 µM
CCOC(=O)c1c(CSc2ccccc2)n(C)c2cc(Br)c(O)c(CN(C)C)c12 [UMIFENOVIR],Activity,[1],Active
same,Kd,[2]; read-out: Kd,11.1 µM
same,Ratio CC50/IC50,[3],10.4
same,IC50,Influenza A virus [4],32.5 µM
CC(=O)c1cc(C)c(O)c(Cc2[nH]c3ccc(C)cc3c2Cc2c(O)c(C)cc(C(C)=O)c2O)c1O,CC50 at 48 h,[5],681 µM
same,Ratio CC50/IC50,[3],17.1
same,IC50,Influenza A virus [4],39.8 µM
CC(=O)c1cc(C)c(O)c(Cc2cn(Cc3c(O)c(C)cc(C(C)=O)c3O)c3cccc(Br)c23)c1O,IC50,Influenza A virus [4],> 100 µM
CC(=O)c1cc(C)c(O)c(Cc2c(Cc3c(O)c(C)cc(C(C)=O)c3O)n(Cc3c(O)c(C)cc(C(C)=O)c3O)c3cccc(Br)c23)c1O,IC50,Influenza A virus [4],> 100 µM
CC(=O)c1cc(C)c(O)c(CNc2cc(C(F)(F)F)cc(C(F)(F)F)c2)c1O,IC50,Influenza A virus [4],> 100 µM
CC(=O)c1cc(C)c(O)c(Cc2c[nH]c3ccccc23)c1O,Kd,[2],Not Active
NC(=O)c1ncn([C@@H]2O[C@H](CO)[C@@H](O)[C@H]2O)n1 [RIBAVIRIN],Ratio CC50/IC50,[3],20.8
same,IC50,Influenza A virus [4],98.3 µM
CC(=O)c1cc(C)c(O)c(Cc2c(Cc3c(O)c(C)cc(C(C)=O)c3O)n(Cc3c(O)c(C)cc(C(C)=O)c3O)c3ccccc23)c1O,IC50,Influenza A virus [4],> 100 µM
CC(=O)c1cc(C)c(O)c(Cc2[nH]c3cccc(Br)c3c2Cc2c(O)c(C)cc(C(C)=O)c2O)c1O,IC50,Influenza A virus [4],> 100 µM
CCOC(=O)C1=C[C@@H](OC(CC)CC)[C@H](NC(C)=O)[C@@H](N)C1 [OSELTAMIVIR],survival at 10 mg/kg/day,Influenza A virus [6],100%
same,Activity,Influenza A virus [7],Active
same,Activity,Influenza A virus [8],Active
